MsrA inhibitor: bovine MsrA enzyme inhibitors, primary screen, biochemical, absorbance, HTS. Methionine sulfoxide reductase A (Bos taurus). purified bovine MsrA, absorbance read-out. inhibition, % at 15.5 µM. 0.75% of 360,000 active. AID 651718, 2012; in the data active = inhibition above about 4.5%;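 note: 0% = vehicle wells with enzyme and 100% = reference inhibitor wells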
sPLA2-III inh: human group III sPLA2 inhibitors, primary screen, biochemical, QFRET, BODIPY PC-A2 liposome substrate | Group 3 secretory phospholipase A2 (Homo sapiens), Q9NZ20 | QFRET BODIPY PC-A2 liposome hydrolysis, fluorescence | inhibition, % at 12.2 µM | 0.56% of 370,000 active | AID 743126, 2013;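 active = inhibition above mean plus 3 SD of compounds lying within the high and low control bounds, cut at about 19% in these data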;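 note: 0% = median of test compound wells and 100% = no enzyme DMSO wells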
ARFGAP1 inh: inhibitors of rat ARFGAP1 GAP activity, primary screen, biochemical, fluorescence polarization, GDP tracer. Arfgap1-stimulated ARF1 GTP hydrolysis, GDP FP detection. ADP-ribosylation factor GTPase-activating protein 1 (Rattus norvegicus), Q62848. AID 651572, 2012. 0.26% of 360,000 active. inhibition, % at 16.5 µM;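 active = inhibition above a per-plate limit, mean inhibition of low control wells plus 3 SD, cut at about 25% in these data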;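 note: 0% = DMSO wells with enzyme and 100% = wells lacking Arfgap1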
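Material – truncated rat Arfgap1 GAP domain · Buffer or medium – HEPES-based buffer, pH 7.5 · Reagent – human ARF1(Δ1-17)-GTP substrate · Dosing – 16.5 µM single point, 1.26% DMSO · Schedule – GTP hydrolysis reaction 2 h at 25 °C · Technique – GDP detection by fluorescence polarization · Benchmarks – No-Arfgap1 wells (100%) versus DMSO full-reaction wells (0%) · Repeats – single replicate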
MsrA act: bovine MsrA enzyme activators, primary screen, biochemical, absorbance, HTS; Methionine sulfoxide reductase A (Bos taurus); activation, % at 10.6 µM; purified bovine MsrA, absorbance read-out; AID 602163, 2012; 0.3% of 360,000 active; in the data active = activation above about 7.5%;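 note: 0% = vehicle and 100% = reference activator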
ASAP1 inh: inhibitors of human ASAP1 ArfGAP activity, primary screen, biochemical, fluorescence polarization. ASAP1-stimulated ARF1 GTP hydrolysis, GDP FP detection. inhibition, % at 16.5 µM. 0.19% of 360,000 active; in the data active = inhibition above about 25%;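 note: 0% = vehicle with enzyme and substrate and 100% = no enzyme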
Rev-erbA mod: modulators of Rev-erb alpha DNA binding, primary screen, biochemical, FITC-DNA, fluorescence polarization, uHTS; Rev-erbα–FITC-DNA binding, 90 min; activity, % at 10 µM; 0.79% of 370,000 active;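 active = activity above about 14%, limit read from the data; passing the limit was not always enough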;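 note: 0% = DMSO wells with 35 nM protein and 100% = DMSO wells with 750 nM protein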
Target sequence (P20393 whole entry, looked up): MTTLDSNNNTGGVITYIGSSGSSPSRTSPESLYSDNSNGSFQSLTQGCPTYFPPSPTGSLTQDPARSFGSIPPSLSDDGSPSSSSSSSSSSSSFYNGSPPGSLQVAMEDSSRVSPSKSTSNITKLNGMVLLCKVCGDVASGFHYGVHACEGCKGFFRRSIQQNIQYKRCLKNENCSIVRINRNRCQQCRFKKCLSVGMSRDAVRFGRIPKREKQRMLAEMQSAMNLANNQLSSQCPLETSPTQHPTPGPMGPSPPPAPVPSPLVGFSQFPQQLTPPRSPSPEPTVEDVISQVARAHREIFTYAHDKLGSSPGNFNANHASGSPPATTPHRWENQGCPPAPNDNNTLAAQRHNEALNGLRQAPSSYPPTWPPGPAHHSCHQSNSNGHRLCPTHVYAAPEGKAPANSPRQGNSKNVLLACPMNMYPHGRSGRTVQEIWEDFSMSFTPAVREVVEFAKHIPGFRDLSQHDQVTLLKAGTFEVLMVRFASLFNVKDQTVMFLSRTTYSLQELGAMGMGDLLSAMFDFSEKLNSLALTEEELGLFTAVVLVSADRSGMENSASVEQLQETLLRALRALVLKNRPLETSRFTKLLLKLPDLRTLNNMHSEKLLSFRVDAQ
ASAP1 GAP conf: ASAP1 GAP activity inhibitors, confirmation, biochemical, fluorescence polarization, human, triplicate; shares compounds with ASAP1 inh; ASAP1-stimulated Arf1 GTPase, GDP fluorescence polarization; inhibition, % at 16.5 µM; 37% of 620 active;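 active = mean inhibition over triplicates exceeds the hit threshold derived for the earlier primary screening run, cut at about 25% in these data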
Starred values were filed as active, the others as inactive. In the library only some 2.7% were active in any assay of this set; here they are far more common.

Screening O=C(NC1CCCCN(Cc2ccc(Cl)cc2)C1=O)C(c1ccccc1)c1ccccc1 (centres undefined) returned sPLA2-III inh -8 and Rev-erbA mod 7.
Screening CCC(=O)Nc1nn(C)c2nc3c(C)cccc3cc12 returned MsrA inhibitor 1, sPLA2-III inh -3, ARFGAP1 inh 5, MsrA act -5, ASAP1 inh -4 and Rev-erbA mod -5.
`O=C(Nc1ccc(Br)cc1)c1cc(-c2ccncc2)nc2ccccc12` gave MsrA inhibitor 0, sPLA2-III inh 0, ARFGAP1 inh 17, MsrA act -3, ASAP1 inh 29*, Rev-erbA mod -7 and ASAP1 GAP conf 16.
CC(C)NC(=O)c1ccc2c3n(nc2c1)-c1ccc(Cl)cc1CO3 was read as MsrA inhibitor 1, sPLA2-III inh -6, ARFGAP1 inh 3, MsrA act -2, ASAP1 inh 31*, Rev-erbA mod -8 and ASAP1 GAP conf 7.
COC(=O)N/N=C/c1ccc(-c2cc(Cl)cc(Cl)c2)o1 was read as MsrA inhibitor 4, sPLA2-III inh 3, ARFGAP1 inh 0, MsrA act -8, ASAP1 inh -4 and Rev-erbA mod 4.
Screening COc1ccc(Cn2ccnc2SCC(=O)Nc2ccccc2OC)cc1 returned MsrA inhibitor 0, sPLA2-III inh -1, ARFGAP1 inh -4, MsrA act -3, ASAP1 inh 26*, Rev-erbA mod -5 and ASAP1 GAP conf 10.
COCc1cn(-c2ccc3c(c2)[C@@]2(CC(=O)N(C)C2c2ccccc2)C(=O)N3CC(C)C)nn1 (some centres undefined) was read as sPLA2-III inh 4 and Rev-erbA mod 7.
Screening C=CCOC(=O)N[C@H](c1ccc2ccccc2c1)[C@H](C)/C=C/CC(=O)OC returned sPLA2-III inh -11 and Rev-erbA mod -2.
`Cc1cc(N)ncc1[N+](=O)[O-]` gave MsrA inhibitor 4.6*, sPLA2-III inh 11, ARFGAP1 inh 0, MsrA act -7, ASAP1 inh -5 and Rev-erbA mod 5.
Screening C=CCn1c(C)cc(-c2csc(NC)n2)c1C returned MsrA inhibitor 0, sPLA2-III inh -8, ARFGAP1 inh 0, MsrA act -2, ASAP1 inh 26*, Rev-erbA mod -2 and ASAP1 GAP conf 5.
For S=C(Nc1ccc2nsnc2c1)N1CCCCC1 the results were MsrA inhibitor -1, sPLA2-III inh 0, ARFGAP1 inh 22, MsrA act -7, ASAP1 inh 25*, Rev-erbA mod 0 and ASAP1 GAP conf 0.
For O=C1N/C(=N/N=C/c2ccco2)SC1Cc1ccccc1 (centres undefined) the results were MsrA inhibitor 4.6*, sPLA2-III inh -6, ARFGAP1 inh 2, MsrA act -4, ASAP1 inh -10 and Rev-erbA mod -4.
O=C1C(=C(I)I)c2ccccc2-c2ccccc21 was read as MsrA inhibitor 0, sPLA2-III inh -22, ARFGAP1 inh -9, MsrA act 6, ASAP1 inh 38*, Rev-erbA mod -15 and ASAP1 GAP conf -14.
For Nc1n[nH]c(N)c1N=Nc1ccc(Cl)cc1Cl the results were MsrA inhibitor 1, sPLA2-III inh 8, ARFGAP1 inh 6, MsrA act -5, ASAP1 inh 29*, Rev-erbA mod 8 and ASAP1 GAP conf 16.
Screening O=C(CCN1CCCCC1)c1cccc(Cl)c1 returned MsrA inhibitor 0, sPLA2-III inh 5, ARFGAP1 inh -13, MsrA act 0, ASAP1 inh 6 and Rev-erbA mod 1.
For Cn1cc(S(=O)(=O)c2ccccc2)c(=O)c2cc(Cl)ccc21 the results were MsrA inhibitor 0, sPLA2-III inh 5, ARFGAP1 inh 12, MsrA act -6, ASAP1 inh 10 and Rev-erbA mod -2.
For C=C(c1ccc2nc(NC(=O)OC)[nH]c2c1)c1cccs1 the results were MsrA inhibitor 1, sPLA2-III inh 10, ARFGAP1 inh 6, MsrA act -2, ASAP1 inh -10 and Rev-erbA mod -4.
`COC(=O)[C@]12C[C@H](CC(=O)N3CCCCC3)C(=O)N(Cc3cccc4ccccc34)C1=C[C@H](C1CCCC1)O[C@@H]2C` gave sPLA2-III inh -4 and Rev-erbA mod -5.
`COC(=O)C[C@@H]1CC[C@@H]2[C@@H](COc3ccc(NS(=O)(=O)c4ccc(F)cc4)cc3C(=O)N2C)O1` gave sPLA2-III inh 5 and Rev-erbA mod 6.
For NC(Cc1ccc(C(F)(F)F)cc1)c1csc(Nc2ccc(C(=O)NCc3ccco3)cn2)n1 (centres undefined) the results were MsrA inhibitor 1, sPLA2-III inh 8, ARFGAP1 inh 12, MsrA act -6, ASAP1 inh 28*, Rev-erbA mod -1 and ASAP1 GAP conf 13.
O=C1CC(c2ccccc2)CC2=C1C1(CCCC1)N=C(Nc1nc3ccccc3o1)N2 (centres undefined) was read as MsrA inhibitor -1, sPLA2-III inh -8, ARFGAP1 inh 4, MsrA act -5, ASAP1 inh -8 and Rev-erbA mod -3.
Screening O=c1cc(CSc2ccccc2)[nH]c2ccccc12 returned MsrA inhibitor 0, sPLA2-III inh -1, ARFGAP1 inh 4, MsrA act -1, ASAP1 inh 0 and Rev-erbA mod 0.
For CC1=C/C(=C(/c2cc(C)c(O)c(Br)c2)c2ccccc2S(=O)(=O)O)C=C(Br)C1=O the results were MsrA inhibitor 1, sPLA2-III inh -13, ARFGAP1 inh 38*, MsrA act -2, ASAP1 inh 40*, Rev-erbA mod -26 and ASAP1 GAP conf 30*.
O=C(C[n+]1cccc(C(=O)Nc2ccccc2)c1)c1ccc(Cl)cc1 was read as MsrA inhibitor 0, sPLA2-III inh -3, ARFGAP1 inh 3, MsrA act -3, ASAP1 inh 25*, Rev-erbA mod 6 and ASAP1 GAP conf 4.

Screening data as filed in PubChem BioAssay.
